# Several values for one entry are separate records, joined by “and”; a condition that tells them apart may be missing. Equal values may be shown once. Entries after “also recorded” stand apart in the source; their conditions may differ. Read-outs that look alike come from different tables or passages of the source.
# Experiments:
# Format in all cases: in vivo, human
# [1] = Plasma pharmacokinetics, part 1 sentinel cohort
# Procedure, shortened: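 Part 1: healthy participants (n = 8) randomised 3:1 to test compound 500 mg or placebo orally once daily for 7 days, given with a moderate-fat meal (~600 cal, 30% fat) 30 min before dosing. Plasma sampled within 40 min predose on Days 1, 5, 6 and 7, and on Day 7 at 0.5–48 h postdose. Validated UHPLC-MS/MS, range 3.00–1000 ng mL−1.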
# [2] = Plasma pharmacokinetics, part 2 main QTc study; conditions: for Cτ, geometric mean (%CVb): moderate-fat meal, Day 7, n = 40
# Procedure, shortened: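 Moderate-fat meal 30 min before each dose. Plasma sampled predose on Days 1, 5, 6 and 7, and on Day 7 at 0.5–24 h postdose. Test compound assayed by validated UHPLC-MS/MS (3.00–1000 ng mL−1).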
# healthy participants [3] = test system: healthy participants
# healthy participants [4] = test: Concentration-QTc analysis
# Procedure, shortened: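 Part 2: 12-lead ECGs extracted from continuous Holter recordings at baseline (Day −1; −45, −30, −15 min predose Day 1) and on Day 7 predose and 0.5–24 h postdose. ECGs taken before PK blood draws. QTcF by Fridericia. Mixed-effects model of ΔQTcF on plasma test compound concentration, with centred baseline QTcF, treatment and time fixed, and per-participant random slope and intercept.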
# healthy participants [5] = test: Safety assessments
# Procedure, shortened: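 Part 2 healthy participants confined from Day −2 of period 1 to Day 9 of period 4. […] AEs monitored throughout, recording duration, severity, causality and outcome, alongside safety ECGs, laboratory tests, physical examination and vital signs.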
# [6] = GSK'254 500 mg QD, 24 h post-dose
# [7] = part 2, GSK'254 100 mg (N = 40)
smiles,measurement,setting,value
C=C(C)[C@@H]1CC[C@]2(NCCN3CCS(=O)(=O)CC3)CC[C@]3(C)[C@H](CC[C@@H]4[C@@]5(C)CC=C(C6=CC[C@@](CF)(C(=O)O)CC6)C(C)(C)[C@@H]5CC[C@]43C)[C@@H]12 [GSK'254],AUC,"[1]; human, plasma, oral, 500 mg",68800 ng·h/mL
same,Cmax,"[1]; human, plasma, oral, 500 mg",4440 ng/mL
same,"Cτ, geometric mean (%CVb)","[1]; part 1, GSK'254 500 mg QD 7 days, moderate-fat meal, Day 7, n = 6",2080 ng mL^−1 and 2080 (32.4) ng mL^−1
same,AUC,"[2]; human, plasma, oral, 100 mg",13800 ng·h/mL
same,AUC,"[2]; human, plasma, oral, 500 mg",67500 ng·h/mL
same,Cmax,"[2]; human, plasma, oral, 500 mg",4260 ng/mL
same,"Cτ, geometric mean (%CVb)","[2]; part 2, GSK'254 100 mg QD 7 days",460 ng mL^−1 and 460 (40.3) ng mL^−1
same,"Cτ, geometric mean (%CVb)","[2]; part 2, GSK'254 500 mg QD 7 days",2140 ng mL^−1 and 2140 (46.6) ng mL^−1
same,Geometric mean steady-state exposure values with GSK'254 500 mg relative to GSK'254 100 mg,"[2]; part 2, QD 7 days",~ 5 fold
same,"Clinically relevant effects on cardiac parameters (QTc prolongation, HR, cardiac conduction)",healthy participants [3]; GSK'254 100 mg QD,"No clinically relevant effects on cardiac parameters; also recorded: No clinically relevant effects on QTc prolongation, HR, or cardiac conduction"
same,Observations of ΔQTcF >30 ms,healthy participants [3]; GSK'254 100 mg QD,no participants
same,Outliers in HR changes (HR >100 bpm with a >25% increase in ΔHR),healthy participants [3]; GSK'254 100 mg QD,one participant at one time point
same,Reports of QTcF >450 to ≤480 ms,healthy participants [3]; GSK'254 100 mg QD,one participant (one time point)
same,"LS mean ΔΔHR, lowest across time points","healthy participants [3]; GSK'254 100 mg QD, 0.5 h post-dose, Day 7",−0.2 (−2.17–1.67) bpm
same,"LS mean ΔΔHR, highest across time points","healthy participants [3]; GSK'254 100 mg QD, 24 h post-dose, Day 7",2.6 (0.70–4.53) bpm
same,"ΔΔQTcF, LS mean (90% CI)","healthy participants [3]; GSK'254 100 mg QD, Day 7, 0.5 h","1.0 (−1.60, 3.59) ms"
same,"ΔΔQTcF, LS mean (90% CI)","healthy participants [3]; GSK'254 100 mg QD, Day 7, 1 h","0.6 (−2.06, 3.33) ms"
same,"ΔΔQTcF, LS mean (90% CI)","healthy participants [3]; GSK'254 100 mg QD, Day 7, 2 h","1.7 (−1.27, 4.73) ms"
same,"ΔΔQTcF, LS mean (90% CI)","healthy participants [3]; GSK'254 100 mg QD, Day 7, 3 h","1.5 (−1.45, 4.51) ms"
same,"ΔΔQTcF, LS mean (90% CI)","healthy participants [3]; GSK'254 100 mg QD, Day 7, 4 h","1.0 (−1.59, 3.54) ms"
same,"ΔΔQTcF, LS mean (90% CI)","healthy participants [3]; GSK'254 100 mg QD, Day 7, 4.5 h","1.0 (−1.73, 3.82) ms"
same,"ΔΔQTcF, LS mean (90% CI)","healthy participants [3]; GSK'254 100 mg QD, Day 7, 5 h","0.2 (−2.44, 2.80) ms"
same,"ΔΔQTcF, LS mean (90% CI)","healthy participants [3]; GSK'254 100 mg QD, Day 7, 6 h","1.7 (−1.58, 4.97) ms"
same,"ΔΔQTcF, LS mean (90% CI)","healthy participants [3]; GSK'254 100 mg QD, Day 7, 8 h","−0.8 (−3.54, 1.90) ms"
same,"ΔΔQTcF, LS mean (90% CI)","healthy participants [3]; GSK'254 100 mg QD, Day 7, 10 h","0.2 (−2.30, 2.65) ms"
same,"ΔΔQTcF, LS mean (90% CI)","healthy participants [3]; GSK'254 100 mg QD, Day 7, 12 h","0.5 (−2.43, 3.35) ms"
same,"ΔΔQTcF, LS mean (90% CI)","healthy participants [3]; GSK'254 100 mg QD, Day 7, 24 h","0.1 (−2.66, 2.76) ms"
same,"ΔΔQTcF, LS mean (90% CI)","healthy participants [3]; GSK'254 100 mg QD, Day 7, […]","1.4 (−1.30, 4.13) ms"
same,"ΔΔQTcF, LS mean (90% CI)","healthy participants [3]; GSK'254 100 mg QD, Day 7, pre-dose","1.4 (−0.88, 3.77) ms"
same,Maximum LS mean ΔΔQTcF,"healthy participants [3]; GSK'254 100 mg QD, at 2 and 6 h post-dose on Day 7",1.7 ms
same,Upper bound of the 90% CI of LS mean ΔΔQTcF,"healthy participants [3]; GSK'254 100 mg QD, through 24 h post-dose on Day 7",< 10 ms
same,Observations of ΔQTcF >30 ms,healthy participants [3]; GSK'254 500 mg QD,two participants (three time points)
same,Outliers in HR changes (HR >100 bpm with a >25% increase in ΔHR),healthy participants [3]; GSK'254 500 mg QD,one participant at one time point
same,Reports of QTcF >450 to ≤480 ms,healthy participants [3]; GSK'254 500 mg QD,one participant (one time point)
same,Largest LS mean ΔΔHR,"healthy participants [3]; GSK'254 500 mg QD, 10 h post-dose on Day 7",5.1 bpm
same,"LS mean placebo-corrected change from baseline in PR, lowest across post-dose time points",healthy participants [3]; [6],−1.8 (−4.00–0.36) ms
same,"LS mean placebo-corrected change from baseline in QRS, maximum value",healthy participants [3]; [6],1.4 ms
same,"ΔΔQTcF, LS mean (90% CI)","healthy participants [3]; GSK'254 500 mg QD, Day 7, 0.5 h","7.2 (4.59, 9.83) ms"
same,"ΔΔQTcF, LS mean (90% CI)","healthy participants [3]; GSK'254 500 mg QD, Day 7, 1 h","4.1 (1.34, 6.79) ms"
same,"ΔΔQTcF, LS mean (90% CI)","healthy participants [3]; GSK'254 500 mg QD, Day 7, 2 h","6.5 (3.46, 9.55) ms"
same,"ΔΔQTcF, LS mean (90% CI)","healthy participants [3]; GSK'254 500 mg QD, Day 7, 3 h","8.1 (5.06, 11.09) ms"
same,"ΔΔQTcF, LS mean (90% CI)","healthy participants [3]; GSK'254 500 mg QD, Day 7, 4 h","8.6 (6.03, 11.22) ms"
same,"ΔΔQTcF, LS mean (90% CI)","healthy participants [3]; GSK'254 500 mg QD, Day 7, 4.5 h","10.6 (7.75, 13.38) ms"
same,"ΔΔQTcF, LS mean (90% CI)","healthy participants [3]; GSK'254 500 mg QD, Day 7, 5 h","9.6 (6.92, 12.24) ms"
same,"ΔΔQTcF, LS mean (90% CI)","healthy participants [3]; GSK'254 500 mg QD, Day 7, 6 h","8.6 (5.27, 11.89) ms"
same,"ΔΔQTcF, LS mean (90% CI)","healthy participants [3]; GSK'254 500 mg QD, Day 7, 8 h","8.1 (5.34, 10.85) ms"
same,"ΔΔQTcF, LS mean (90% CI)","healthy participants [3]; GSK'254 500 mg QD, Day 7, 10 h","8.6 (6.14, 11.15) ms"
same,"ΔΔQTcF, LS mean (90% CI)","healthy participants [3]; GSK'254 500 mg QD, Day 7, 12 h","6.0 (3.07, 8.89) ms"
same,"ΔΔQTcF, LS mean (90% CI)","healthy participants [3]; GSK'254 500 mg QD, Day 7, 24 h","7.7 (4.94, 10.45) ms"
same,"ΔΔQTcF, LS mean (90% CI)","healthy participants [3]; GSK'254 500 mg QD, Day 7, […]","9.2 (6.44, 11.93) ms"
same,"ΔΔQTcF, LS mean (90% CI)","healthy participants [3]; GSK'254 500 mg QD, Day 7, pre-dose","7.1 (4.74, 9.46) ms"
same,"LS mean placebo-corrected change from baseline in PR, highest across post-dose time points","healthy participants [3]; GSK'254 500 mg QD, […] post-dose",3.2 (0.86–5.57) ms
same,Maximum LS mean ΔΔQTcF,"healthy participants [3]; GSK'254 500 mg QD, at 4.5 h post-dose on Day 7",10.6 ms and 10.6 (7.75–13.38) ms
same,Clinically relevant effects on heart rate or cardiac conduction (PR and QRS intervals),healthy participants [3]; both GSK'254 doses (100 and 500 mg QD),Neither GSK'254 dose had clinically relevant effects on heart rate or cardiac conduction; also recorded: neither GSK'254 dose had a clinically relevant effect on cardiac conduction (PR and QRS intervals) or HR
same,Treatment effect-specific intercept of the concentration-QTc model,healthy participants [4]; Day 7,0.61 ms
same,Model-predicted ΔΔQTcF at geometric mean GSK'254 Cmax,healthy participants [4]; GSK'254 100 mg,2.72 ms
same,Model-predicted ΔΔQTcF at geometric mean GSK'254 Cmax,healthy participants [4]; GSK'254 500 mg,11.49 ms
same,Estimated population slope of the concentration-QTc model,"healthy participants [4]; ΔΔQTcF vs GSK'254 plasma concentration, Day 7",0.0025 ms per ng mL^−1
same,Tolerability,"healthy participants [5]; both GSK'254 doses, short-term administration, all AEs mild in intensity",generally well tolerated
same,AE: Abdominal pain,healthy participants [5]; [7],0 n (%)
same,AE: Acne,healthy participants [5]; [7],2 (5) n (%)
same,AE: Diarrhea,healthy participants [5]; [7],0 n (%)

# Source: publication PMC10644204 (Pharmacology Research & Perspectives, 2023)
